Experimental data published in ChEMBL document CHEMBL3612021, “Structure-kinetics relationships of Capadenoson derivatives as adenosine A1 receptor agonists” (Eur J Med Chem, 2015).

Key:
[1] = target: T1, Adenosine receptor A1 (Homo sapiens) (UniProt P30542); assay: Displacement of [3H]DPCPX from human adenosine A1 receptor expressed in CHO cell membranes assessed as kinetic rate index by measuring ratio of binding at earlier and later time points by competition association assay
T1 sequence (whole entry): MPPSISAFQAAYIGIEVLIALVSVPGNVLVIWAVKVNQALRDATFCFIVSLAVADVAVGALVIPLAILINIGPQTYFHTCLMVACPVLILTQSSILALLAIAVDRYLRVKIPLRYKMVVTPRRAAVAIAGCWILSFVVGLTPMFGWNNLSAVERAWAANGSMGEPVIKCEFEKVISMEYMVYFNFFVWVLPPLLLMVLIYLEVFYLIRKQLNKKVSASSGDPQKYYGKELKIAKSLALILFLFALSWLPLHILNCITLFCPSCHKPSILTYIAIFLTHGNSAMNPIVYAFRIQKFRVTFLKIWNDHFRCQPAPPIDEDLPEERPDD
Outline: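 Dual-point competition association assay with [3H]DPCPX on CHO membranes stably expressing hA1. Specific binding is read at two time points in the presence of the test ligand. KRI is the ratio of binding at the earlier to the later time point (n = 2; both values reported).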

[2] = target: Adenosine receptor A2a (Homo sapiens) (UniProt P29274); assay: Displacement of [3H]ZM241385 from human adenosine A2A receptor expressed in HEK293 cell membranes at 1 uM by competition association assay
[3] = target: T2, Adenosine receptor A2b (Homo sapiens) (UniProt P29275); assay: Displacement of [3H]PSB603 from human adenosine A2B receptor expressed in CHO cell membranes at 1 uM by competition association assay
T2 sequence (whole entry): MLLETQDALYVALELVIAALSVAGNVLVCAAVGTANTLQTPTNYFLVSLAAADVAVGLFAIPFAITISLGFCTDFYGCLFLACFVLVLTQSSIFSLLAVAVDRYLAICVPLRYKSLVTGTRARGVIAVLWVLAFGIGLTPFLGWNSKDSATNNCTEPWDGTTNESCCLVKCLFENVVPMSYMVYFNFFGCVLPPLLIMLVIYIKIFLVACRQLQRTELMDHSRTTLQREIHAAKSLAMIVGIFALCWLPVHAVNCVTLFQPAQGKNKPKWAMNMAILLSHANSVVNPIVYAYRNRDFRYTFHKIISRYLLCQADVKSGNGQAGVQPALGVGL
Outline: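 Single-point test at 1 µM measuring percent displacement of specific [3H]PSB603 binding on CHO membranes stably expressing human A2B receptors.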

[4] = target: T3, Adenosine receptor A3 (Homo sapiens) (UniProt P0DMS8); assay: Displacement of [3H]PSB11 from human adenosine A3 receptor expressed in CHO cell membranes at 1 uM by competition association assay
T3 sequence (whole entry): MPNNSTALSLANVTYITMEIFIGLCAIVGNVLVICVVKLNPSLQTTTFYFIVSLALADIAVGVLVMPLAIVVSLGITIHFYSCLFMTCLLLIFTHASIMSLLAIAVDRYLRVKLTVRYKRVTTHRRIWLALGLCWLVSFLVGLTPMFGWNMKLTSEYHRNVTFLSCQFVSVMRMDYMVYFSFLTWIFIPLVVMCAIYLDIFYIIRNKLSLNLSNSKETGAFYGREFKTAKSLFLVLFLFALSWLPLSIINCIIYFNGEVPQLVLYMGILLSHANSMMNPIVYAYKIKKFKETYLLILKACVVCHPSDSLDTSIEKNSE
Outline: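 Single-point screen at 1 µM measuring displacement of specific [3H]PSB11 binding on CHO cell membranes stably expressing human A3 receptors.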

Adenosine receptor A1 = target: T4, Adenosine receptor A1 (Homo sapiens, UniProt P30542); assay: Agonist activity at human adenosine A1 receptor expressed in CHO cell membranes by [35S]GTPgammaS binding assay; type: functional
T4 sequence (P30542 whole entry): T1 sequence (whole entry)
Outline: (§1)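 CHO-hA1 membrane homogenates (3 µg) equilibrated 30 min at 25 °C in 50 mM Tris, 100 mM NaCl, 5 mM MgCl2, 1 mM EDTA, 1 mM DTT, 0.05% BSA, pH 7.4, with 3 µM GDP, saponin and ligand over a concentration range. [35S]GTPγS then added (final 0.3 nM) and incubated 90 min at 25 °C. Filtration on GF/B, ice-cold washes, scintillation counting. n = 3.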

[5] = target: T1, Adenosine receptor A1 (Homo sapiens); assay: Agonist activity at human adenosine A1 receptor expressed in CHO cell membranes by [35S]GTPgammaS binding assay relative to 100 uM CPA; type: functional; outline: as §1
[6] = target: Adenosine receptors; A1 & A3 (Homo sapiens) (UniProt P30542+P0DMS8); assay: Selectivity for human adenosine A1 receptor expressed in CHO cell membranes over human adenosine A3 receptor expressed in CHO cell membrane; type: cell-based
[7] = target: T1, Adenosine receptor A1 (Homo sapiens); assay: Displacement of [3H]DPCPX from human adenosine A1 receptor expressed in CHO cell membranes at 1 uM by competition association assay
[8] = target: T1, Adenosine receptor A1 (Homo sapiens); assay: Displacement of [3H]DPCPX from human adenosine A1 receptor expressed in CHO cell membranes assessed as association rate constant by competition association assay
Outline: (§2)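 Competition association assay on CHO cell membranes stably expressing hA1, with [3H]DPCPX as tracer. kon and koff come from these association curves (n ≥ 3, ± SEM). Residence time is shown alongside koff and corresponds to 1/koff in minutes.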

[9] = target: T1, Adenosine receptor A1 (Homo sapiens); assay: Displacement of [3H]DPCPX from human adenosine A1 receptor expressed in CHO cell membranes assessed as dissociation rate constant by competition association assay; outline: as §2
[10] = target: T1, Adenosine receptor A1 (Homo sapiens); assay: Displacement of [3H]DPCPX from human adenosine A1 receptor expressed in CHO cell membranes assessed as residence time by competition association assay; outline: as §2

Chain of Adenosine receptor A2a (Homo sapiens) (P29274 whole entry): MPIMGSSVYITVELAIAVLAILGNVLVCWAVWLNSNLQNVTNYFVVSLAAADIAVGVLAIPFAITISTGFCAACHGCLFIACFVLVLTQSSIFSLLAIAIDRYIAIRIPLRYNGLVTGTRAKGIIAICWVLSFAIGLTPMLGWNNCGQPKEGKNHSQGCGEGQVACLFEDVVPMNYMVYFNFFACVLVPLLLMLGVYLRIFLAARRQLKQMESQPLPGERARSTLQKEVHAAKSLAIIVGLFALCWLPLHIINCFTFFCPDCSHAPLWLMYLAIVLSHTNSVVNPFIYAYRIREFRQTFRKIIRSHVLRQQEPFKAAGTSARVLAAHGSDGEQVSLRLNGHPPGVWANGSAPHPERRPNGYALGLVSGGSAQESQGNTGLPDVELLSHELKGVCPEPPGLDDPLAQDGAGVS

| Structure (SMILES) | Ratio [1] | inhibition [2] [%] | inhibition [3] [%] | inhibition [4] [%] | EC50 (Adenosine receptor A1) [nM] | Emax [5] [%] | Selectivity ratio [6] | inhibition [7] [%] | K [8] | K [9] [min⁻¹] | TIME [10] [h] |
| --- | --- | --- | --- | --- | --- | --- | --- | --- | --- | --- | --- |
| COc1ccc(-c2c(C#N)c(N)nc(SCc3nc(-c4ccc(Cl)cc4)sc3Cl)c2C#N)cc1 | 1.79 |  |  |  |  |  |  |  | 1.4 ×10⁶ /M/min | 0.028 | 0.595 |
| N#Cc1c(N)nc(SCc2csc(-c3ccc(Cl)cc3)n2)c(C#N)c1-c1ccc(O)cc1 | 2.07 |  |  |  |  |  |  | > 80 | 4.3 ×10⁶ /M/min | 0.028 | 0.595 |
| COc1ccc(-c2c(C#N)c(N)nc(SCc3csc(-c4ccc(Br)cc4)n3)c2C#N)cc1 | 1.55 |  |  |  |  |  |  | > 80 | 2.4 ×10⁶ /M/min | 0.02 | 0.833 |
| COc1ccc(-c2c(C#N)c(N)nc(SCc3csc(-c4ccc(Cl)c(Cl)c4)n3)c2C#N)cc1 | 2.35 |  |  |  |  |  |  |  | 1.1 ×10⁶ /M/min | 0.019 | 0.877 |
| COc1ccc(-c2c(C#N)c(N)nc(SCc3csc(-c4ccc(Cl)cc4)n3)c2C#N)cc1 | 2.55 | 5.8 | 20 | 19 | 2.9 | 83 | > 100 | > 80 | 2.6 ×10⁶ /M/min | 0.0076 | 2.2 |
| COc1ccc(-c2c(C#N)c(N)nc(SCc3csc(-c4ccccc4Cl)n3)c2C#N)cc1 | 1.53 |  |  |  |  |  |  | > 80 | 9.4 ×10⁵ /M/min | 0.024 | 0.695 |
| COc1ccc(-c2c(C#N)c(N)nc(SCc3csc(N4CCOCC4)n3)c2C#N)cc1 | 1.12 | 0 | 0 | 51 | 1.9 | 104 | > 100 | > 80 |  |  |  |
| COc1ccc(-c2c(C#N)c(N)nc(SCc3csc(-c4cccc(Cl)c4)n3)c2C#N)cc1 | 1.6 |  |  |  |  |  |  | > 80 | 7.7 ×10⁵ /M/min | 0.025 | 0.667 |
| N#Cc1c(N)nc(SCc2csc(-c3ccc(Cl)cc3)n2)c(C#N)c1-c1ccc(OCCO)cc1 [CAPADENOSON] | 1.42 | 0 | 2.5 | 1.2 | 1.1 | 97 | > 100 | > 80 | 2.4 ×10⁷ /M/min | 0.036 | 0.463 |
| N#Cc1c(N)nc(SCc2csc(-c3ccc(Cl)cc3)n2)c(C#N)c1-c1ccc2c(c1)OCO2 | 2 |  |  |  |  |  |  | > 80 | 2.4 ×10⁶ /M/min | 0.016 | 1.04 |

Further lines, results first:

| Ratio [1] | inhibition [2] [%] | inhibition [3] [%] | inhibition [4] [%] | EC50 (Adenosine receptor A1) [nM] | Emax [5] [%] | Selectivity ratio [6] | inhibition [7] [%] | K [8] | K [9] [min⁻¹] | TIME [10] [h] | Structure (SMILES) |
| --- | --- | --- | --- | --- | --- | --- | --- | --- | --- | --- | --- |
| 1.08 | 0 | 0 | 22 | 7.6 | 99 | > 100 | > 80 |  |  |  | COc1ccc(-c2c(C#N)c(N)nc(SCc3csc(-c4ccccn4)n3)c2C#N)cc1 |
| 1.71 |  |  |  |  |  |  | > 80 | 1.4 ×10⁶ /M/min | 0.03 | 0.555 | COc1ccc(-c2c(C#N)c(N)nc(SCc3csc(-c4ccc(Br)cn4)n3)c2C#N)cc1 |
| 1 | 0 |  | 50 | 1.5 | 55 | > 100 |  |  |  |  | COc1ccc(-c2c(C#N)c(N)nc(SCc3cscn3)c2C#N)cc1 |
| 1.23 | 0 | 63 | 27 | 1.9 | 105 | > 100 | > 80 |  |  |  | COc1ccc(-c2c(C#N)c(N)nc(SCc3csc(-c4ccccc4)n3)c2C#N)cc1 |
| 2.07 |  |  |  |  |  |  | > 80 | 1.6 ×10⁶ /M/min | 0.011 | 1.51 | COc1ccc(-c2c(C#N)c(N)nc(SCc3csc(-c4ccc(I)cc4)n3)c2C#N)cc1 |
| 1.64 |  |  |  |  |  |  | > 80 | 3.4 ×10⁶ /M/min | 0.035 | 0.477 | COc1ccc(-c2c(C#N)c(N)nc(SCc3csc(-c4ccc(Cl)cn4)n3)c2C#N)cc1 |
| 1.56 |  |  |  |  |  |  |  | 4.6 ×10⁶ /M/min | 0.033 | 0.505 | COc1ccc(-c2c(C#N)c(N)nc(SCc3csc(-c4ccc(F)cc4)n3)c2C#N)cc1 |
